{"source": "ChEMBL document CHEMBL4402564", "about": "“Synthetic Lethality in Pancreatic Cancer: Discovery of a New RAD51-BRCA2 Small Molecule Disruptor That Inhibits Homologous Recombination and Synergizes with Olaparib” (J Med Chem, 2020)", "note": "Calls of active or inactive are those of the source. The rule behind the calls is not given here."}
{"system": "BXPC-3", "assay": "Antiproliferative activity against human BxPC3 cells at 20 uM after 72 hrs in presence of olaparib by CellTiter-Glo luminescent cell viability assay", "type": "functional, cell-based", "summary_of_the_method": "(§1)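 BxPC-3 cells grown in RPMI 1640 with 10% FBS, penicillin/streptomycin and 2 mM glutamine. Disruptor given alone or with 10 μM olaparib in medium containing 0.6% DMSO, with the same DMSO in controls. Viability read at 72 h, measured alongside cell death.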"}
{"smiles": "CCn1cc2cc(-c3ccc(C4CC(c5c(-c6ccccc6)c6cc(Cl)ccc6[nH]c5=O)=NN4C(=O)CCC(=O)O)cc3)ccc2n1", "note": "(racemic)", "Activity": "Active"}
{"system": "CAPAN-1", "assay": "Induction of DNA damage in BRCA2 defective human Capan1 cells assessed as increase in gamma-H2AX labelling […] hrs by immunofluorescence microscopic analysis", "type": "functional, cell-based", "summary_of_the_method": "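Cells exposed 48 h to 20 μM disruptor alone or with 10 μM olaparib, in medium with 0.6% DMSO. Nuclear γ-H2AX foci visualized by immunofluorescence and percentage of labeled nuclei scored. BxPC-3 (functional BRCA2) and Capan-1 (BRCA2-defective) cultures in RPMI 1640 with 10% FBS.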"}
{"smiles": "O=C(c1cc(Cc2n[nH]c(=O)c3ccccc23)ccc1F)N1CCN(C(=O)C2CC2)CC1", "Activity": "Active"}
{"molecular_target": "T1, DNA repair protein RAD51 homolog 1 (Homo sapiens) (UniProt Q06609)", "T1 sequence (whole entry)": "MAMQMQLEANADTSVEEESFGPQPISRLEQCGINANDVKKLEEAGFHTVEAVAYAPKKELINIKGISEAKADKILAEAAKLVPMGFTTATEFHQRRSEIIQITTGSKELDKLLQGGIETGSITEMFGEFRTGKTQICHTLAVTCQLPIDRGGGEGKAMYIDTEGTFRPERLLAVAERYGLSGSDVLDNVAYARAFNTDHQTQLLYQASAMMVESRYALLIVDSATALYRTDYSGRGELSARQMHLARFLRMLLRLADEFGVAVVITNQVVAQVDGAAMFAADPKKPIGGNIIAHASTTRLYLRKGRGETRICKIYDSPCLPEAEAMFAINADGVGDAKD", "assay": "Inhibition of RAD51 interaction in human BxPC3 cells assessed as inhibition of homologous recombination incubated for 5 hrs by RT-PCR analysis", "type": "cell-based", "summary_of_the_method": "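Commercial two-plasmid recombination assay in BxPC-3 cells, with compound applied at different doses for 5 h simultaneously with plasmid transfection. Tested up to 40 μM, limited by solubility. Dose giving 50% HR inhibition estimated by polynomial regression.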"}
{"smiles": "CCCn1ncc2cc(C3CC(c4c(-c5ccccc5)c5cc(Cl)ccc5[nH]c4=O)=NN3C(C)=O)ccc21", "note": "(racemic)", "inhibition": "inactive"}
{"smiles": "CCC(=O)N1N=C(c2c(-c3ccccc3)c3cc(Cl)ccc3[nH]c2=O)CC1c1ccc(Br)cc1", "note": "(racemic)", "inhibition": "inactive"}
{"smiles": "CCC(=O)N1N=C(c2c(-c3ccccc3)c3cc(Cl)ccc3[nH]c2=O)CC1c1ccc(Cl)cc1", "note": "(racemic)", "inhibition": "inactive"}
{"smiles": "Cn1ccc2cc(C3CC(c4c(-c5ccccc5)c5cc(Cl)ccc5[nH]c4=O)=NN3C(=O)CCC(=O)O)ccc21", "note": "(racemic)", "inhibition": "inactive"}
{"smiles": "O=C(O)CCC(=O)N1N=C(c2c(-c3ccccc3)c3cc(Cl)ccc3[nH]c2=O)CC1c1ccc(Br)cc1", "note": "(racemic)", "inhibition": "inactive"}
{"smiles": "CC(=O)N1N=C(c2c(-c3ccccc3)c3cc(Cl)ccc3[nH]c2=O)CC1c1ccc2c(ccn2C)c1", "note": "(racemic)", "inhibition": "inactive"}
{"smiles": "CCn1cc2cc(-c3ccc(C4CC(c5c(-c6ccccc6)c6cc(Cl)ccc6[nH]c5=O)=NN4C(=O)CCC(=O)O)cc3)ccc2n1", "note": "(racemic)", "inhibition": "inactive"}
{"smiles": "CC(=O)N1N=C(c2c(-c3ccccc3)c3cc(Cl)ccc3[nH]c2=O)CC1c1ccc(C(C)(C)C)cc1", "note": "(racemic)", "inhibition": "inactive"}
{"system": "BXPC-3", "assay": "Antiproliferative activity against human BxPC3 cells at 5 uM after 72 hrs in presence of olaparib by CellTiter-Glo luminescent cell viability assay", "type": "functional, cell-based", "summary_of_the_method": "as §1"}
{"smiles": "Cn1ccc2cc(C3CC(c4c(-c5ccccc5)c5cc(Cl)ccc5[nH]c4=O)=NN3C(=O)CCC(=O)O)ccc21", "note": "(racemic)", "Activity": "inactive"}
{"molecular_target": "T2, DNA repair protein RAD51 homolog 1 (Homo sapiens, UniProt Q06609)", "T2 sequence (Q06609 whole entry)": "T1 sequence (whole entry)", "assay": "Inhibition of biotinylated BRC4 peptide binding to His-tagged human RAD51 expressed in Escherichia coli Rosetta(DE3) pLysS cells assessed as BRC4-RAD51 protein -protein interaction by competitive ELISA", "summary_of_the_method": "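Biotinylated BRC4 peptide coated onto wells, washed with PBS/0.05% Tween-20, blocked with 1% BSA/PBST, then hybridized overnight with human RAD51. Compounds tested at 0.01–100 μM in triplicate with 1% DMSO constant. Bound RAD51 detected with anti-RAD51 and HRP secondary antibody, TMB colorimetric signal quenched with 1 M HCl. EC50 ± SD reported.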"}
{"smiles": "CS(=O)(=O)NCCC(=O)N1N=C(c2c(-c3ccccc3)c3cc(Cl)ccc3[nH]c2=O)CC1c1ccc(F)cc1", "note": "(racemic)", "EC50": "Not Active"}
{"smiles": "O=C(O)CCC(=O)N1N=C(c2c(-c3ccccc3)c3ccccc3[nH]c2=O)CC1c1ccc(Br)cc1", "note": "(racemic)", "EC50": "Not Active"}
{"smiles": "CCCn1cc2cc(C3CC(c4c(-c5ccccc5)c5cc(Cl)ccc5[nH]c4=O)=NN3C(=O)CCC(=O)O)ccc2n1", "note": "(racemic)", "EC50": "Not Active"}
{"smiles": "O=C(O)CCC(=O)N1N=C(c2c(-c3ccccc3)c3ccccc3[nH]c2=O)CC1c1ccc(Cl)cc1", "note": "(racemic)", "EC50": "Not Active"}
{"smiles": "O=C(O)CCC(=O)N1N=C(c2c(-c3ccccc3)c3ccccc3[nH]c2=O)CC1c1ccc(C(F)(F)F)cc1", "note": "(racemic)", "EC50": "Not Active"}
{"smiles": "O=C(O)CCC(=O)N1N=C(c2c(-c3ccccc3)c3ccccc3[nH]c2=O)CC1c1cccc(Br)c1", "note": "(racemic)", "EC50": "Not Active"}
{"smiles": "O=C(O)CCC(=O)N1N=C(c2c(O)nc3ccc(Cl)cc3c2-c2ccccc2)CC1c1ccco1", "note": "(racemic)", "EC50": "Not Active"}
{"smiles": "CC(=O)N1N=C(c2c(-c3ccccc3)c3cc(Cl)ccc3[nH]c2=O)CC1c1ccc(C(F)(F)F)cc1", "note": "(racemic)", "EC50": "Not Active"}
{"smiles": "COc1ccc(C2CC(c3c(-c4ccccc4)c4ccccc4[nH]c3=O)=NN2C(=O)CCC(=O)O)cc1", "note": "(racemic)", "EC50": "Not Active"}
{"smiles": "CC(=O)N1N=C(c2c(-c3ccccc3)c3cc(Cl)ccc3[nH]c2=O)CC1c1ccco1", "note": "(racemic)", "EC50": "Not Active"}
{"smiles": "COC(=O)CCC(=O)N1N=C(c2c(-c3ccccc3)c3cc(Cl)ccc3[nH]c2=O)CC1c1ccc(F)cc1", "note": "(racemic)", "EC50": "Not Active"}
{"smiles": "CCCn1ncc2cc(C3CC(c4c(-c5ccccc5)c5cc(Cl)ccc5[nH]c4=O)=NN3C(=O)CCC(=O)O)ccc21", "note": "(racemic)", "EC50": "Not Active"}
{"smiles": "O=C(O)CCC(=O)N1N=C(c2c(-c3ccccc3)c3cc(Cl)ccc3[nH]c2=O)CC1c1ccc2nn(C3CCCCC3)cc2c1", "note": "(racemic)", "EC50": "Not Active"}
{"smiles": "COc1ccc(C2CC(c3c(-c4ccccc4)c4cc(Cl)ccc4[nH]c3=O)=NN2C(=O)CCC(=O)O)cc1F", "note": "(racemic)", "EC50": "Not Active"}
{"smiles": "NCCC(=O)N1N=C(c2c(-c3ccccc3)c3cc(Cl)ccc3[nH]c2=O)CC1c1ccc(F)cc1", "note": "(racemic)", "EC50": "Not Active"}
{"smiles": "COc1ccc(C2CC(c3c(O)nc4ccc(Cl)cc4c3-c3ccccc3)=NN2C(=O)CCC(=O)O)cc1", "note": "(racemic)", "EC50": "Not Active"}
{"smiles": "NC(=O)CCC(=O)N1N=C(c2c(-c3ccccc3)c3cc(Cl)ccc3[nH]c2=O)CC1c1ccc(F)cc1", "note": "(racemic)", "EC50": "Not Active"}
{"smiles": "O=C(O)CCC(=O)N1N=C(c2c(-c3ccccc3)c3ccccc3[nH]c2=O)CC1c1ccc(F)cc1", "note": "(racemic)", "EC50": "Not Active"}
{"smiles": "CC(C)(C)c1ccc(C2CC(c3c(-c4ccccc4)c4cc(Cl)ccc4[nH]c3=O)=NN2C(=O)CCC(=O)O)cc1", "note": "(racemic)", "EC50": "Not Active"}
{"smiles": "O=C(O)CCC(=O)N1N=C(c2c(-c3ccccc3)c3cc(Cl)ccc3[nH]c2=O)CC1c1ccc2c(cnn2C2CCCCC2)c1", "note": "(racemic)", "EC50": "Not Active"}
{"system": "BXPC-3", "assay": "Antiproliferative activity against human BxPC3 cells after 72 hrs in presence of olaparib by CellTiter-Glo luminescent cell viability assay", "type": "functional, cell-based", "summary_of_the_method": "as §1"}
{"smiles": "CCCn1ncc2cc(C3CC(c4c(-c5ccccc5)c5cc(Cl)ccc5[nH]c4=O)=NN3C(C)=O)ccc21", "note": "(racemic)", "Activity": "inactive"}
{"smiles": "CCC(=O)N1N=C(c2c(-c3ccccc3)c3cc(Cl)ccc3[nH]c2=O)CC1c1ccc(Br)cc1", "note": "(racemic)", "Activity": "inactive"}
{"smiles": "CCC(=O)N1N=C(c2c(-c3ccccc3)c3cc(Cl)ccc3[nH]c2=O)CC1c1ccc(Cl)cc1", "note": "(racemic)", "Activity": "inactive"}
{"smiles": "CC(=O)N1N=C(c2c(-c3ccccc3)c3cc(Cl)ccc3[nH]c2=O)CC1c1ccc(Cl)cc1", "note": "(racemic)", "Activity": "inactive"}
{"smiles": "O=C(O)CCC(=O)N1N=C(c2c(-c3ccccc3)c3cc(Cl)ccc3[nH]c2=O)CC1c1ccc(-c2ccc(Br)cc2)cc1", "note": "(racemic)", "Activity": "inactive"}
{"smiles": "O=C(O)CCC(=O)N1N=C(c2c(-c3ccccc3)c3cc(Cl)ccc3[nH]c2=O)CC1c1ccc(Br)cc1", "note": "(racemic)", "Activity": "inactive"}
{"smiles": "O=C(O)CCC(=O)N1N=C(c2c(-c3ccccc3)c3cc(Cl)ccc3[nH]c2=O)CC1c1ccc(-c2ccc(F)cc2)cc1", "note": "(racemic)", "Activity": "inactive"}
{"smiles": "CCn1ccc2cc(C3CC(c4c(-c5ccccc5)c5cc(Cl)ccc5[nH]c4=O)=NN3C(=O)CCC(=O)O)ccc21", "note": "(racemic)", "Activity": "inactive"}
